In brackets after ≈: the same amount, converted by molar mass. Activity calls are given as the source filed them. No cut-off for these calls is given here.
Legend:
Candida albicans [1] = experiment: Antifungal activity against Candida albicans 44506 assessed as inhibition of U-14C-acetate incorporation into TCA precipitable material after 1 hr; format: functional, organism-based; conditions: Candida albicans, 44506, 1 h
Summary of the method: (§1)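 Candida grown overnight in YNBG to mid-log phase, washed with saline, and resuspended in YNB lacking the precursor under study. Compound preincubated 30 min at 37°. 14C-labelled acetate, adenine, glucose or leucine (per line) then added, with incorporation followed 60 min (linear). Stopped with ice-cold TCA, 5% final. IC50 is the concentration giving 50% inhibition versus control.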

Candida albicans [2] = experiment: Antifungal activity against Candida albicans 44506 assessed as inhibition of U-14C-adenine incorporation into TCA precipitable material after 1 hr; format: functional, organism-based; conditions: Candida albicans, 44506, 1 h; summary of the method: as §1
Candida albicans [3] = experiment: Antifungal activity against Candida albicans 44506 assessed as inhibition of U-14C-glucose incorporation into TCA precipitable material after 1 hr; format: functional, organism-based; conditions: Candida albicans, 44506, 1 h; summary of the method: as §1
Candida albicans [4] = experiment: Antifungal activity against Candida albicans 44506 assessed as inhibition of U-14C-leucine incorporation into TCA precipitable material after 1 hr; format: functional, organism-based; conditions: Candida albicans, 44506, 1 h; summary of the method: as §1
Candida albicans [5] = experiment: Antifungal activity against Candida albicans 44506 in RPMI-1640 medium after 18 to 24 hrs by twofold broth dilution method; format: functional
Summary of the method: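 Twofold broth microdilution in RPMI-1640 (pH 7.2, unbuffered), inoculum 10^3 cells/ml. Incubated 18–24 h at 37° under 5% CO2. MIC read visually as the lowest concentration giving complete growth inhibition. Average of triplicates.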

Candida albicans [6] = experiment: Antifungal activity against Candida albicans 44506 in Sabouraud dextrose broth after 18 to 24 hrs by twofold broth dilution method; format: functional
Summary of the method: (§2)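 Inoculum 10^3 cells/ml, incubated 18–24 h at 37°. MIC read visually as the lowest concentration with complete growth inhibition. Average of triplicates.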

Candida albicans [7] = experiment: Antifungal activity against Candida albicans 44506 in RPMI-1640 medium after 7 days in pH 8 buffer by agar dilution method; format: functional; conditions: Candida albicans, 44506, 168 h
Candida albicans [8] = experiment: Antifungal activity against Candida albicans 44506 in RPMI-1640 medium after 7 days in pH 5 buffer by agar dilution method; format: functional; conditions: Candida albicans, 44506, 168 h
Candida albicans [9] = experiment: Antifungal activity against Candida albicans 44506 in YNBG medium of pH 5.4 after 7 days by agar dilution method; format: functional; conditions: Candida albicans, 44506, 168 h
Candida albicans [10] = experiment: Antifungal activity against Candida albicans 44506 in YNBG medium after 7 days in pH 4 buffer by agar dilution method; format: functional; conditions: Candida albicans, 44506, 168 h
[11] = test system: Trichophyton mentagrophytes; experiment: Antifungal activity against Trichophyton mentagrophytes 9533 after 18 to 24 hrs by twofold broth dilution method; format: functional
Epidermophyton floccosum = experiment: Antifungal activity against Epidermophyton floccosum 25066 after 18 to 24 hrs by twofold broth dilution method; format: functional
Sporothrix schenckii = experiment: Antifungal activity against Sporothrix schenckii 14284 after 18 to 24 hrs by twofold broth dilution method; format: functional
Candida albicans [12] = experiment: Antifungal activity against Candida albicans 44506 in YNBG medium after 7 days in pH 7 buffer by agar dilution method; format: functional; conditions: Candida albicans, 44506, 168 h
Pseudomonas aeruginosa = experiment: Antibacterial activity against Pseudomonas aeruginosa 27853 after 18 to 24 hrs by twofold broth dilution method; format: functional, organism-based
Summary of the method: (§3)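 Twofold serial dilutions in Mueller-Hinton broth supplemented with Mg2+ and Ca2+. Inoculum 10^3 cells/ml, with cell density counted by hemocytometer. Incubated 18–24 h at 37°. MIC is the lowest concentration giving complete visual inhibition of growth. Triplicate determinations, reported as the average.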

Escherichia coli = experiment: Antibacterial activity against Escherichia coli HBOI 001 after 18 to 24 hrs by twofold broth dilution method; format: functional, organism-based; summary of the method: as §3
Candida albicans [13] = experiment: Antifungal activity against Candida albicans 44506 in RPMI-1640 medium after 24 to 48 hrs; format: functional
Summary of the method: (§4)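 MFC taken from the broth MIC plates: wells resuspended, and 1 µl streaked onto Sabouraud dextrose agar (Candida) or Emmon's SDA (Cryptococcus). Scored after 24–48 h at 37°. MFC is the lowest concentration killing 99% of the inoculum. Average of triplicates.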

Candida albicans [14] = experiment: Antifungal activity against Candida albicans 44506 in RPMI-1640 medium after 7 days in pH 7 buffer by agar dilution method; format: functional; conditions: Candida albicans, 44506, 168 h
Candida albicans [15] = experiment: Antifungal activity against Candida albicans 44506 in RPMI-1640 medium after 7 days in pH 6 buffer by agar dilution method; format: functional; conditions: Candida albicans, 44506, 168 h
Nannizzia gypsea = experiment: Antifungal activity against Microsporum gypseum 42960 after 18 to 24 hrs by twofold broth dilution method; format: functional
Cryptococcus neoformans [16] = experiment: Antifungal activity against Cryptococcus neoformans 32045 after 24 to 48 hrs; format: functional; summary of the method: as §4
Bacillus subtilis = experiment: Antibacterial activity against Bacillus subtilis 6633 after 18 to 24 hrs by twofold broth dilution method; format: functional; summary of the method: as §3
Candida albicans [17] = experiment: Antifungal activity against Candida albicans 44506 in YNBG medium after 7 days in pH 6 buffer by agar dilution method; format: functional; conditions: Candida albicans, 44506, 168 h
Candida albicans [18] = experiment: Antifungal activity against Candida albicans 44506 in YNBG medium after 18 to 24 hrs by twofold broth dilution method; format: functional; summary of the method: as §2
Candida albicans [19] = experiment: Antifungal activity against Candida albicans 44506 in YNBG medium after 7 days in pH 5 buffer by agar dilution method; format: functional; conditions: Candida albicans, 44506, 168 h
Candida albicans [20] = experiment: Antifungal activity against Candida albicans 44506 in Sabouraud dextrose broth after 24 to 48 hrs; format: functional; summary of the method: as §4
Candida albicans [21] = experiment: Antifungal activity against Candida albicans 44506 in YNBG medium after 7 days in pH 8 buffer by agar dilution method; format: functional; conditions: Candida albicans, 44506, 168 h
Cryptococcus neoformans [22] = experiment: Antifungal activity against Cryptococcus neoformans 32045 after 48 hrs by twofold broth dilution method; format: functional; conditions: Cryptococcus neoformans, 32045, 48 h
Summary of the method: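 Broth microdilution with twofold compound dilutions and an inoculum of 10^3 cells/ml. Incubated 48 h at 37°. MIC is the visually read lowest concentration completely inhibiting growth. Triplicate average.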

[23] = test system: Scopulariopsis brevicaulis; experiment: Antifungal activity against Scopulariopsis brevicaulis 36840 after 18 to 24 hrs by twofold broth dilution method; format: functional
Candida albicans [24] = experiment: Antifungal activity against Candida albicans 44506 in RPMI-1640 medium after 7 days in pH 4 buffer by agar dilution method; format: functional; conditions: Candida albicans, 44506, 168 h
Candida albicans [25] = experiment: Antifungal activity against Candida albicans 44506 in RPMI-1640 medium of pH 7.2 after 7 days by agar dilution method; format: functional; conditions: Candida albicans, 44506, 168 h
Trichosporon beigelii = experiment: Antifungal activity against Trichosporon beigelii 28592 after 18 to 24 hrs by twofold broth dilution method; format: functional

## CN(CC[C@H](N)CC(=O)N[C@H]1C=C[C@H](n2ccc(N)nc2=O)O[C@@H]1C(=O)O)C(=N)N [BLASTICIDIN_S]
Candida albicans [1]
  IC50: > 100 µg/mL
Candida albicans [2]
  IC50: > 100 µg/mL
Candida albicans [3]
  IC50: > 100 µg/mL
Candida albicans [4]
  IC50: 6 µg/mL (≈ 14.2 µM)

## Nc1nc(=O)[nH]cc1F [FLUCYTOSINE]
Candida albicans [1]
  IC50: > 100 µg/mL
Candida albicans [2]
  IC50: 6 µg/mL (≈ 46.5 µM)
Candida albicans [3]
  IC50: > 100 µg/mL
Candida albicans [4]
  IC50: > 100 µg/mL

## CC(=O)N1CCN(c2ccc(OCC3COC(Cn4ccnc4)(c4ccc(Cl)cc4Cl)O3)cc2)CC1 (centres undefined) [KETOCONAZOLE]
Candida albicans [5]
  MIC: 0.008 µg/mL (≈ 0.0151 µM)
Candida albicans [6]
  MIC: 0.062 µg/mL (≈ 0.117 µM)

## O=C1c2nccc(O)c2-c2nc3ccccc3c3ccnc1c23 [MERIDINE]
Candida albicans [7]
  MIC: 0.31 µg/mL (≈ 1.04 µM)
Candida albicans [8]
  MIC: 0.62 µg/mL (≈ 2.07 µM)
Candida albicans [5]
  MIC: 0.2 µg/mL (≈ 0.668 µM)
Candida albicans [1]
  IC50: > 100 µg/mL
Candida albicans [9]
  MIC: 2.5 µg/mL (≈ 8.35 µM)
Candida albicans [10]
  MIC: 2.5 µg/mL (≈ 8.35 µM)
[11]
  MIC: 6.2 µg/mL (≈ 20.7 µM)
Epidermophyton floccosum
  MIC: 1.6 µg/mL (≈ 5.35 µM)
Sporothrix schenckii
  MIC: > 25 µg/mL
Candida albicans [12]
  MIC: 1.2 µg/mL (≈ 4.01 µM)
Pseudomonas aeruginosa
  Activity: inactive
Escherichia coli
  Activity: inactive
Candida albicans [6]
  MIC: 3.1 µg/mL (≈ 10.4 µM)
Candida albicans [13]
  MFC: 0.2 µg/mL (≈ 0.668 µM)
Candida albicans [2]
  IC50: 1 µg/mL (≈ 3.34 µM)
Candida albicans [14]
  MIC: 0.31 µg/mL (≈ 1.04 µM)
Candida albicans [3]
  IC50: > 100 µg/mL
Candida albicans [15]
  MIC: 0.31 µg/mL (≈ 1.04 µM)
Nannizzia gypsea
  MIC: 25 µg/mL (≈ 83.5 µM)
Cryptococcus neoformans [16]
  MFC: 6.2 µg/mL (≈ 20.7 µM)
Bacillus subtilis
  MIC: 3.1 µg/mL (≈ 10.4 µM)
Candida albicans [17]
  MIC: 1.2 µg/mL (≈ 4.01 µM)
Candida albicans [4]
  IC50: 50 µg/mL (≈ 167 µM)
Candida albicans [18]
  MIC: 2.5 µg/mL (≈ 8.35 µM)
Candida albicans [19]
  MIC: 2.5 µg/mL (≈ 8.35 µM)
Candida albicans [20]
  MFC: 3.1 µg/mL (≈ 10.4 µM)
Candida albicans [21]
  MIC: 1.2 µg/mL (≈ 4.01 µM)
Cryptococcus neoformans [22]
  MIC: 0.8 µg/mL (≈ 2.67 µM)
[23]
  MIC: > 25 µg/mL
Candida albicans [24]
  MIC: 0.62 µg/mL (≈ 2.07 µM)
Candida albicans [25]
  MIC: 0.31 µg/mL (≈ 1.04 µM)
Trichosporon beigelii
  MIC: > 25 µg/mL

## Clc1ccc(COC(Cn2ccnc2)c2ccc(Cl)cc2Cl)c(Cl)c1 (centres undefined) [MICONAZOLE]
Candida albicans [5]
  MIC: 0.03 µg/mL (≈ 0.0721 µM)
Candida albicans [6]
  MIC: 25 µg/mL (≈ 60.1 µM)

Source: ChEMBL document CHEMBL1150059, “Antifungal activity of meridine, a natural product from the marine sponge Corticium sp” (J Nat Prod, 1992)
